According to ChEMBL document CHEMBL2086372 (ACS Med Chem Lett, 2012):
Activity calls are given as the source filed them. The rule behind the calls is not given here.

Key:
[1] = target: T1, 5-hydroxytryptamine receptor 1A (Homo sapiens, UniProt P08908); assay: Displacement of [3H]8-OH-DPAT from human 5HT1A receptor expressed in HeLa cells after 30 mins; format: cell-based
T1 sequence (P08908 whole entry): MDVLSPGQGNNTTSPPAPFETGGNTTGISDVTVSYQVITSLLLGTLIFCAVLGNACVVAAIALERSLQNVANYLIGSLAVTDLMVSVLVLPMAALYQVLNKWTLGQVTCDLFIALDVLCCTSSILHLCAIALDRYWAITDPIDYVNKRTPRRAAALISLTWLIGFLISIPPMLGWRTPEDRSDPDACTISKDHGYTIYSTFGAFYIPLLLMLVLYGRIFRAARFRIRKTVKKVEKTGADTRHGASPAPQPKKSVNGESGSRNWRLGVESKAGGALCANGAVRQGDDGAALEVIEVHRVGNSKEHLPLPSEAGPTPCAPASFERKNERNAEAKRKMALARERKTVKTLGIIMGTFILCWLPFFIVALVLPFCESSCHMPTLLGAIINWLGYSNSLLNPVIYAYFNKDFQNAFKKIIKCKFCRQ
Procedure, shortened: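 pKi is derived from displacement of [3H]-8-OH-DPAT binding at human cloned 5-HT1A receptor. Values are means ± SEMs of 3–6 separate experiments.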

Mus musculus [2] = assay: Effect on morphine-dependence in CD1 mouse assessed as decrease in naloxone-precipitated jumping at 0.05 mg/kg, ip administered acutely 15 mins prior to naloxone challenge relative to vehicle-treated control; format: functional, organism-based; set-up: dose 0.05 mg/kg
Procedure, shortened: (§1)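 Expression of morphine dependence in mice, tested with a single acute ip dose (racemate 0.05 mg/kg, enantiomers 0.025 mg/kg). Withdrawal was precipitated by naloxone in control and morphine-treated mice. Scored signs were jumping frequency and somatic signs (rearing, forepaw tremors, teeth chatter). Groups were compared with vehicle and with the morphine group.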

Mus musculus [3] = assay: Effect on morphine-dependence in CD1 mouse assessed as decrease in naloxone-precipitated jumping at 0.05 mg/kg, ip administered chronically 15 mins prior to each morphine challenge relative to vehicle-treated control; format: functional, organism-based; set-up: dose 0.05 mg/kg
Procedure, shortened: as §1, with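 “Acquisition” for “Expression”, “repeated” for “a single acute”, “dosing” for “dose”, “naloxone.” for “naloxone in control and morphine-treated mice.”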

Mus musculus [4] = assay: Effect on morphine-dependence in CD1 mouse assessed as decrease in naloxone-precipitated rearing at 0.05 mg/kg, ip administered chronically 15 mins prior to each morphine challenge relative to vehicle-treated control; format: functional, organism-based; set-up: dose 0.05 mg/kg
Procedure, shortened: as §1, with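 “Acquisition” for “Expression”, “repeated” for “a single acute”, “dosing” for “dose”, “naloxone.” for “naloxone in control and morphine-treated mice.”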

Mus musculus [5] = assay: Effect on morphine-dependence in CD1 mouse assessed as decrease in naloxone-precipitated rearing at 0.05 mg/kg, ip administered acutely 15 mins prior to naloxone challenge relative to vehicle-treated control; format: functional, organism-based; set-up: dose 0.05 mg/kg; procedure, shortened: as §1
Mus musculus [6] = assay: Effect on morphine-dependence in CD1 mouse assessed as decrease in naloxone-precipitated forepaw tremors at 0.05 mg/kg, ip administered chronically 15 mins prior to each morphine challenge relative to vehicle-treated control; format: functional, organism-based; set-up: dose 0.05 mg/kg
Procedure, shortened: as §1, with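 “Acquisition” for “Expression”, “repeated” for “a single acute”, “dosing” for “dose”, “naloxone.” for “naloxone in control and morphine-treated mice.”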

Mus musculus [7] = assay: Effect on morphine-dependence in CD1 mouse assessed as decrease in naloxone-precipitated forepaw tremors at 0.05 mg/kg, ip administered acutely 15 mins prior to naloxone challenge relative to vehicle-treated control; format: functional, organism-based; set-up: dose 0.05 mg/kg; procedure, shortened: as §1
Mus musculus [8] = assay: Effect on morphine-dependence in CD1 mouse assessed as decrease in naloxone-precipitated teeth chatter at 0.05 mg/kg, ip administered chronically 15 mins prior to each morphine challenge relative to vehicle-treated control; format: functional, organism-based; set-up: dose 0.05 mg/kg
Procedure, shortened: as §1, with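 “Acquisition” for “Expression”, “repeated” for “a single acute”, “dosing” for “dose”, “naloxone.” for “naloxone in control and morphine-treated mice.”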

Mus musculus [9] = assay: Effect on morphine-dependence in CD1 mouse assessed as decrease in naloxone-precipitated teeth chatter at 0.05 mg/kg, ip administered acutely 15 mins prior to naloxone challenge relative to vehicle-treated control; format: functional, organism-based; set-up: dose 0.05 mg/kg; procedure, shortened: as §1
Mus musculus [10] = assay: Antidepressant activity in CD1 mouse assessed as decrease in immobility time at 0.05 mg/kg, ip after 15 mins by forced swim test relative to vehicle-treated control; format: functional, organism-based; set-up: dose 0.05 mg/kg
Procedure, shortened: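 Mouse forced swimming test with immobility time as the read-out. Single ip doses were 0.012, 0.025, 0.05, 0.2 or 0.5 mg/kg, with fluoxetine 20 mg/kg ip as reference. Results are compared against vehicle-treated mice and given as means ± SEMs of 8–9 animals.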

[11] = Aqueous solubility of the compound after 1 hr at pH 7.4; format: physicochemical; conditions: buffer, pH 7.4, 1 h
[12] = Permeability of the compound at 10 uM after 4 hrs by PAMPA assay; format: ADME
[13] = target: T2, Alpha-2C adrenergic receptor (Homo sapiens) (UniProt P18825); assay: Agonist activity at human alpha2C adrenoceptor expressed in CHO cells assessed as extracellular acidification measured after 4 mins by cytosensor microphysiometric analysis relative to control; format: functional, cell-based
T2 sequence (whole entry): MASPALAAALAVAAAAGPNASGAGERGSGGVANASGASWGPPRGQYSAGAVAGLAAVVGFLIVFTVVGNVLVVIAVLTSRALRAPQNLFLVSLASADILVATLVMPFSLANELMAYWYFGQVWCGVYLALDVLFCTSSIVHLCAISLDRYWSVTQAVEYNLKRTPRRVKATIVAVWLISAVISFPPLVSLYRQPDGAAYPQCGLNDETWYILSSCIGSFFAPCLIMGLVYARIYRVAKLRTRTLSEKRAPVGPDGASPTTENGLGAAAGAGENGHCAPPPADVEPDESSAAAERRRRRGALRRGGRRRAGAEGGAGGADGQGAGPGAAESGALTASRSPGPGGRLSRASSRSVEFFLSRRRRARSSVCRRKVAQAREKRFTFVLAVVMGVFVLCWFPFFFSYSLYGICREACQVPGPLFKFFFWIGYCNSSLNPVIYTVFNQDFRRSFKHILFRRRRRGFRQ
Procedure, shortened: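 Binding and functional assays run on CHO cells expressing recombinant human α2-AR subtypes. Functional read-outs are agonist potency (pEC50) with intrinsic activity (ia), or antagonist pKb. Affinity is reported as pKi. Values are means ± SEMs of 3–6 separate experiments.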

Compound: CC(Oc1ccccc1CC1CC1)C1=NCCN1 (racemic) [CYCLOMETHYLINE]
- Ki [1]: 0.0105 µM
- Activity (Mus musculus [2]): Active
- Activity (Mus musculus [3]): Active
- Activity (Mus musculus [4]): Active
- Activity (Mus musculus [5]): Active
- Activity (Mus musculus [6]): Active
- Activity (Mus musculus [7]): Active
- Activity (Mus musculus [8]): Active
- Activity (Mus musculus [9]): Active
- Activity (Mus musculus [10]): Active
- solubility [11]: soluble
- permeability [12]: permeable
- Intrinsic activity [13]: 0.8
